Experimental data taken from ChEMBL document CHEMBL4819012, “Discovery of novel 2-aryl-3-sulfonamido-pyridines (HoAns) as microtubule polymerization inhibitors with potent antitumor activities” (Eur J Med Chem, 2021).
pIC50: −log10 of the molar value. Activity calls are given as the source filed them. The calls are words filed in the database; no cut-off is given here.

Experiments:
A549 = assay: Antiproliferative activity against human A549 cells assessed as cell viability measured after 72 hrs by MTS method; assay type: functional, cell-based; conditions: A549, 72 h
Summary of the method: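 Log-phase cells plated at 5×10^3–6×10^3 per well for 24 h, then given graded compound concentrations in fresh medium for 72 h, five replicate wells. Medium replaced with medium containing 10% MTS, 30 min or more at 37 °C in dark; OD 490 nm read. IC50 by nonlinear regression; mean ± SD of at least three experiments.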

HUVEC = assay: Anti-vascular activity against human HUVEC cells assessed as inhibition of cell migration at 0.5 to 1 uM measured after 24 hrs by cell migration assay; assay type: functional, cell-based; conditions: dose 0.5-1 µM
RKO [1] = assay: Induction of apoptosis in human RKO cells assessed as early apoptotic cells at 0.5 uM measured after 24 hrs by PI/Annexin V staining based flow cytometry assay (reference value: 2.58%); assay type: functional
RKO [2] = assay: Induction of cell cycle arrest in human RKO cells assessed as reduction in cdc2 expression at 0.5 to 1 uM measured after 24 hrs by western blot assay; assay type: functional, cell-based; conditions: dose 0.5-1 µM
Summary of the method: (§1)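 RKO or SW620 cells (4×10^5–5×10^5 per well) exposed to 0.5 or 1 μM or DMSO for 24 h. Lysed in SDS loading buffer, boiled, run on 8–15% SDS-PAGE and moved to PVDF. Blocked in 5% milk, probed overnight at 4 °C with anti-Cdc2 or anti-cyclin B1 (1:1000), β-actin as reference. HRP secondary and ECL detection. Done at least three times.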

RKO [3] = assay: Induction of apoptosis in human RKO cells assessed as increase in ROS levels at 0.25 uM measured after 24 hrs by DCFH-DA staining based flow cytometry method relative to control; assay type: functional
Summary of the method: (§2)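 Cells at 5×10^5 per well exposed to 0.25 or 0.5 µM for 24 h, then loaded with 5 µM DCFH-DA in serum-free medium 30 min at 37 °C; washed, harvested, read by flow cytometry (ex 488/em 525 nm). ROS given as ratio of treated to control; at least three experiments.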

RKO [4] = assay: Induction of apoptosis in human RKO cells assessed as viable cells at 0.5 uM measured after 24 hrs by PI/Annexin V staining based flow cytometry assay (reference value: 96.6%); assay type: functional; conditions: read-out: Activity
PANC-1 [5] = assay: Induction of cell cycle arrest in human PANC-1 cells assessed as accumulation of cells in G1 phase at 0.5 uM measured after 24 hrs by PI staining based flow cytometry method (reference value: 31.35%); assay type: functional
MCF7 = assay: Antiproliferative activity against human MCF7 cells assessed as cell viability at 10 uM measured after 72 hrs by MTS method; assay type: functional; conditions: read-out: Activity
Summary of the method: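 Single-concentration screen at 10 µM for 72 h. Log-phase cells plated at 5×10^3–6×10^3 per well for 24 h before dosing, five replicate wells. Viability measured by MTS: 10% MTS in fresh medium, 30 min or more at 37 °C in dark, absorbance 490 nm.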

RKO [6] = assay: Induction of apoptosis in human RKO cells assessed as late apoptotic cells at 0.5 uM measured after 24 hrs by PI/Annexin V staining based flow cytometry assay (reference value: 0.81%); assay type: functional
SW-620 [7] = assay: Induction of apoptosis in human SW-620 cells assessed as late apoptotic cells at 0.5 uM measured after 24 hrs by PI/Annexin V staining based flow cytometry assay (reference value: 3.66%); assay type: functional
SW-620 [8] = assay: Induction of apoptosis in human SW-620 cells assessed as increase in ROS levels at 0.25 uM measured after 24 hrs by DCFH-DA staining based flow cytometry method relative to control; assay type: functional; summary of the method: as §2
[9] = Toxicity against Athymic nude mouse xenografted with SW-620 cells assessed as toxicity in heart at 25 mg/kg per two days, po measured after 20 days; assay type: organism-based; conditions: in vivo, 480 h, time 20 day
Summary of the method: (§3)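 At the end of the 20-day oral SW620 xenograft study (25 mg/kg every 2 days, n = 6), heart, liver, spleen, lung and kidney were fixed in 4% paraformaldehyde and embedded in paraffin. 4 μm sections stained with Mayer hematoxylin 5 min and eosin-phloxine 2 min, then examined by light microscopy.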

SW-620 [10] = assay: Induction of apoptosis in human SW-620 cells assessed as early apoptotic cells at 0.5 uM measured after 24 hrs by PI/Annexin V staining based flow cytometry assay (reference value: 2.41%); assay type: functional
[11] = Toxicity against Athymic nude mouse xenografted with SW-620 cells assessed as toxicity in liver at 25 mg/kg per two days, po measured after 20 days by H and E staining method; assay type: organism-based; conditions: in vivo, 480 h, time 20 day; summary of the method: as §3
[12] = Toxicity against Athymic nude mouse xenografted with SW-620 cells assessed as toxicity in spleen at 25 mg/kg per two days, po measured after 20 days by H and E staining method; assay type: organism-based; conditions: in vivo, 480 h, time 20 day; summary of the method: as §3
[13] = target: Tubulin beta (Homo sapiens) (UniProt P68371+Q9H4B7+Q13509+P04350+Q3ZCM7+P07437+Q13885+Q9BVA1+Q9BUF5+A6NNZ2); assay: Inhibition of N,N'-Ethylenebis(iodoacetamide) binding to beta tubulin in human SW-620 cells preincubated for 2 hrs followed by addition of EBI and measured after 2 hrs by western blot assay; assay type: cell-based; conditions: dose 10-40 µM
Summary of the method: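 SW620 cells (5×10^5 per well) pretreated for 2 h with 10, 20 or 40 μM of test agent or DMSO, then given 100 μM EBI for 2 h. Lysed in SDS loading buffer. β-tubulin and β-tubulin–EBI adduct bands resolved by western blot probed with anti-β-tubulin.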

[14] = Toxicity against Athymic nude mouse xenografted with SW-620 cells assessed as toxicity in kidney at 25 mg/kg per two days, po measured after 20 days by H and E staining method; assay type: organism-based; conditions: in vivo, 480 h, time 20 day; summary of the method: as §3
PANC-1 [15] = assay: Induction of cell cycle arrest in human PANC-1 cells assessed as accumulation of cells in S phase at 0.5 uM measured after 24 hrs by PI staining based flow cytometry method (reference value: 65%); assay type: functional
SW-620 [16] = assay: Induction of cell cycle arrest in human SW-620 cells assessed as accumulation of cells in G1 phase at 0.5 uM measured after 24 hrs by PI staining based flow cytometry method (reference value: 40.06%); assay type: functional
PANC-1 [17] = assay: Induction of cell cycle arrest in human PANC-1 cells assessed as accumulation of cells in G2 phase at 0.5 uM measured after 24 hrs by PI staining based flow cytometry method (reference value: 3.63%); assay type: functional
SW-620 [18] = assay: Induction of cell cycle arrest in human SW-620 cells assessed as reduction in cdc2 expression at 0.5 to 1 uM measured after 24 hrs by western blot assay; assay type: functional, cell-based; conditions: dose 0.5-1 µM; summary of the method: as §1
SW-620 [19] = assay: Antiproliferative activity against human SW-620 cells assessed as inhibition of cell proliferation measured after 24 hrs by crystal violet staining based colony-formation assay; assay type: functional; conditions: dose 0.125-1 µM
Summary of the method: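 RKO or SW620 cells plated at 1000 cells/well overnight, exposed to 0.125–1 µM for 24 h, then grown 10 days in fresh medium. Colonies fixed in methanol 15 min, stained with 0.1% crystal violet 30 min, photographed; colonies of more than 50 cells counted.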

[20] = Inhibition of tubulin polymerization assessed as morphology changes from fusiform to roud at 1 uM measured 24 hrs by DAPI staining based immunoflourescence assay relative to ABT-751

Work on COc1ccc(S(=O)(=O)Nc2cccnc2Nc2ccc(O)cc2)cc1 [ABT-751] yielded a pIC50 (A549) of 5.86.

With COc1ccc(S(=O)(=O)Nc2cccnc2-c2ccc(C#N)c(F)c2)cc1 the Activity (HUVEC) was “Dose-Dependent Effect”, the Activity (RKO [1]) was 24.47% and the Activity (RKO [2]) was “Active”. The “fold change (FC)” value (RKO [3]) was 1.5, the viability at 0.5 µM (RKO [4]) was 74.5% and the Activity (PANC-1 [5]) was 34.22%. The viability at 10 µM (MCF7) was over 70%, the Activity (RKO [6]) was 1.04% and the Activity (SW-620 [7]) was 3.11%. The “fold change (FC)” value (SW-620 [8]) was 1.5, the Activity [9] was “Non-Toxic” and the Activity (SW-620 [10]) was 6.66%. For the same molecule, the Activity [11] was “Non-Toxic”, the Activity [12] was “Non-Toxic” and the inhibition [13] was “Dose-Dependent Effect”. The Activity [14] was “Non-Toxic”, the Activity (PANC-1 [15]) was 50.11% and the Activity (SW-620 [16]) was 38.03%. For the same molecule, the Activity (PANC-1 [17]) was 15.67%, the Activity (SW-620 [18]) was “Active” and the Activity (SW-620 [19]) was “Dose-Dependent Effect”. The inhibition [20] was “Active”.
